pIC50: −log10 of the molar value.
Assays:
[1] = Selectivity index, ratio of CC50 for human PBMC to IC50 for HIV1 BaL infected in human PBMC; type: functional
Outline: (§1)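 Selectivity index calculated as CC50/IC50 for each cell system: CEM-SS/HIV-1 LAI, MT4/HIV-1 IIIB, PBMC/HIV-1 Bal.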

[2] = test system: Human immunodeficiency virus 1; test: Antiviral activity against HIV1 LAI infected in human CEM-SS cells assessed as inhibition of viral replication by reverse transcriptase activity measurement; settings: Human immunodeficiency virus 1, LAI
[3] = Cytotoxicity against human PBMC by MTT assay; type: cell-based
Outline: (§2)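 Uninfected CEM-SS, MT4 or PBMC cells exposed to compound, up to 100 μM for most compounds. CC50 is the concentration causing 50% death of uninfected cells. Values are averages of at least two or three separate experiments.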

[4] = Cytotoxicity against human MT4 cells by MTT assay; type: cell-based; outline: as §2
[5] = Selectivity index, ratio of CC50 for human CEM-SS cells to IC50 for HIV1 LAI infected in human CEM-SS cells; type: functional; outline: as §1
[6] = test system: Human immunodeficiency virus 1; test: Antiviral activity against HIV1 3B infected in human MT4 cells assessed as protection from virus-induced cytopathogenicity by MTT assay; type: functional, organism-based; settings: Human immunodeficiency virus 1, 3B
Outline: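 HIV-1 IIIB replication in MT4 cells followed by virus-induced cytopathogenic effect. IC50 is the concentration protecting 50% of infected cells against cytopathogenicity. Values are averages of at least two or three separate experiments.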

[7] = Cytotoxicity against human CEM-SS cells by MTT assay; type: cell-based; outline: as §2
[8] = Selectivity index, ratio of CC50 for human MT4 cells to IC50 for HIV1 3B infected in human MT4 cells; type: functional; outline: as §1
[9] = test system: Human immunodeficiency virus 1; test: Antiviral activity against HIV1 BaL infected in human PBMC assessed as inhibition of viral replication by reverse transcriptase activity measurement; settings: Human immunodeficiency virus 1, BaL

pIC50 [2]	pIC50 [9]	Structure (SMILES)	Ratio CC50/IC50 [1]	CC50 [3]	CC50 [4]	Ratio CC50/IC50 [5]	pIC50 [6]	CC50 [7]	Ratio CC50/IC50 [8]
5.28	< 4.43	Cc1nc(-c2nc(COc3c4cc(CC(=O)[O-])cc3Cc3cc(CC(=O)[O-])cc(c3O)Cc3cc(CC(=O)[O-])cc(c3OCc3nc(-c5nc(C)c(C(=O)[O-])s5)sc3C(=O)[O-])Cc3cc(CC(=O)[O-])cc(c3O)C4)c(C(=O)[O-])s2)sc1C(=O)[O-].[Na+].[Na+].[Na+].[Na+].[Na+].[Na+].[Na+].[Na+]	<1	37 µM	> 100 µM	>26	4.85	> 100 µM	>7
8.29	8.11	Cc1cn([C@H]2C[C@H](N=[N+]=[N-])[C@@H](CO)O2)c(=O)[nH]c1=O [ZIDOVUDINE]	–	75 µM	> 100 µM	–	–	> 100 µM	–
4.09	5.02	O=C([O-])Cc1cc2c(O)c(c1)Cc1cc(CC(=O)[O-])cc(c1O)Cc1cc(CC(=O)[O-])cc(c1O)Cc1cc(CC(=O)[O-])cc(c1O)C2.[Na+].[Na+].[Na+].[Na+]	10.5	100 µM	> 100 µM	>1.2	4.36	> 100 µM	>2.3
4.07	4.35	O=S(=O)([O-])c1cc2c(O)c(c1)Cc1cc(S(=O)(=O)[O-])cc(c1O)Cc1cc(S(=O)(=O)[O-])cc(c1O)Cc1cc(S(=O)(=O)[O-])cc(c1O)C2.[Na+].[Na+].[Na+].[Na+]	>2	> 100 µM	> 100 µM	>1.2	4.42	> 100 µM	>2.6
4.55	4.56	Cc1csc(-c2nc(COc3c4cc(CC(=O)[O-])cc3Cc3cc(CC(=O)[O-])cc(c3O)Cc3cc(CC(=O)[O-])cc(c3OCc3csc(-c5nc(C)cs5)n3)Cc3cc(CC(=O)[O-])cc(c3O)C4)cs2)n1.[Na+].[Na+].[Na+].[Na+]	8.3	230 µM	> 1000 µM	>36	4.78	> 1000 µM	>60

Structure (SMILES)	pIC50 [2]	pIC50 [9]	Ratio CC50/IC50 [1]	CC50 [3]	CC50 [4]	Ratio CC50/IC50 [5]	pIC50 [6]	CC50 [7]	Ratio CC50/IC50 [8]
Cc1csc(-c2nc(COc3c4cc(CP(=O)([O-])O)cc3Cc3cc(CP(=O)([O-])O)cc(c3O)Cc3cc(CP(=O)([O-])O)cc(c3OCc3csc(-c5nc(C)cs5)n3)Cc3cc(CP(=O)([O-])O)cc(c3O)C4)cs2)n1.[Na+].[Na+].[Na+].[Na+]	4.82	4.24	>1.7	92 µM	> 100 µM	>6	4.85	> 100 µM	>7
O=P([O-])(O)Cc1cc2c(O)c(c1)Cc1cc(CP(=O)([O-])O)cc(c1O)Cc1cc(CP(=O)([O-])O)cc(c1O)Cc1cc(CP(=O)([O-])O)cc(c1O)C2.[Na+].[Na+].[Na+].[Na+]	< 4.00	4.15	>1	78 µM	> 100 µM	–	< 4.00	> 100 µM	–

From ChEMBL document CHEMBL1157689, “Synthesis and anti-HIV evaluation of water-soluble calixarene-based bithiazolyl podands” (Bioorg Med Chem, 2010)
